Laboratory results reported in ChEMBL document CHEMBL4477243, “Discovery and SAR of a novel series of potent, CNS penetrant M4 PAMs based on a non-enolizable ketone core: Challenges in disposition” (Bioorg Med Chem Lett, 2016).

What was measured:
[1] = target: T1, Muscarinic acetylcholine receptor M4 (Homo sapiens, UniProt P08173); test: Positive allosteric modulation activity at human M4 receptor expressed in CHO cells co-expressing Gqi5 protein assessed as potentiation of EC20 acetyl choline-induced response by calcium mobilization assay; format: functional, cell-based
T1 sequence (P08173 whole entry): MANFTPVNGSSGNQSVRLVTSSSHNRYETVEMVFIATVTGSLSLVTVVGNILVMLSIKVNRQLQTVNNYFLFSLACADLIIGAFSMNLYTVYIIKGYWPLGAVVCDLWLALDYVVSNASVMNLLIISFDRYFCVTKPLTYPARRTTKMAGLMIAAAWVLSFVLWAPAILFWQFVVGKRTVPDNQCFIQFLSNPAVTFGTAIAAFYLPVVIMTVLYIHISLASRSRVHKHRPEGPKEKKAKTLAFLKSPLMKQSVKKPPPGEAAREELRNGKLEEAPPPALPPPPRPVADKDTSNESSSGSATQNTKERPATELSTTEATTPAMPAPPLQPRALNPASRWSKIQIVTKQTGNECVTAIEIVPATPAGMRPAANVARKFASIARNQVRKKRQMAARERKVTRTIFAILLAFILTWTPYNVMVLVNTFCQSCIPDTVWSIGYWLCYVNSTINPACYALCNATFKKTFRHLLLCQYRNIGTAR
How it was run: (§1)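 Calcium mobilization in CHO cells stably co-expressing human or rat M4 with the chimeric Gqi5 protein. Test compound given with a fixed EC20 concentration of acetylcholine. Potency reported as EC50; efficacy as % of the acetylcholine maximum. Means of three independent experiments, each in triplicate.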

[2] = target: T2, Muscarinic acetylcholine receptor M4 (Homo sapiens) (UniProt P08173); test: Positive allosteric modulation activity at human M4 receptor expressed in CHO cells co-expressing Gqi5 protein assessed as potentiation of EC20 acetyl choline-induced response by calcium mobilization assay relative to acetylcholine; format: functional, cell-based; how it was run: as §1
T2 sequence (whole entry): T1 sequence (P08173 whole entry)

[3] = target: T3, Muscarinic acetylcholine receptor M4 (Rattus norvegicus, UniProt P08485); test: Positive allosteric modulation activity at rat M4 receptor expressed in CHO cells co-expressing Gqi5 protein assessed as potentiation of EC20 acetyl choline-induced response by calcium mobilization assay; format: functional, cell-based; conditions: read-out: EC50; how it was run: as §1
T3 sequence (P08485 whole entry): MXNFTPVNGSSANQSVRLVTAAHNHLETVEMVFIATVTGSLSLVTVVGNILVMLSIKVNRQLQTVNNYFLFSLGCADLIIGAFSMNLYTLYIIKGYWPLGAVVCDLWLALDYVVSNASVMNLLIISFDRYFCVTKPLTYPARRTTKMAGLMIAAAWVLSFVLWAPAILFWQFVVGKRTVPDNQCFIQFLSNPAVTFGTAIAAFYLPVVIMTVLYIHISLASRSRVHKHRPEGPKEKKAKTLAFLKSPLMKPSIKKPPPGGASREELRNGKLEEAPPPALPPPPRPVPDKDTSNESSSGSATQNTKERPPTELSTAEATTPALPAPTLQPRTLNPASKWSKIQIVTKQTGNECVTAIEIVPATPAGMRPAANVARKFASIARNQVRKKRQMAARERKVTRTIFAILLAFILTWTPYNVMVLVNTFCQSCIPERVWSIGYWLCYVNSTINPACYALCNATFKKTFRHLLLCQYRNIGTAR

[4] = target: T4, Muscarinic acetylcholine receptor M4 (Rattus norvegicus) (UniProt P08485); test: Positive allosteric modulation activity at rat M4 receptor expressed in CHO cells co-expressing Gqi5 protein assessed as potentiation of EC20 acetyl choline-induced response by calcium mobilization assay relative to acetylcholine; format: functional, cell-based; how it was run: as §1
T4 sequence (whole entry): T3 sequence (P08485 whole entry)

[5] = Ratio of drug level in Sprague-Dawley rat brain to plasma at 0.2 to 0.25 mg/kg, iv administered as cassette dose measured 0.25 hrs post dose; format: ADME, organism-based; conditions: brain and plasma
How it was run: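 Male Sprague-Dawley rats (n=1) received an IV cassette dose of 0.20-0.25 mg/kg. Brain and plasma sampled 0.25 hr post-administration. Total brain:plasma partition coefficient (Kp) measured; unbound coefficient (Kp,uu) calculated.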

Cytochrome P450 = test: Inhibition of Cytochrome P450 (unknown origin); format: ADME, protein assay; conditions: human
Cytochrome P450 1A2 = target: T5, Cytochrome P450 1A2 (Homo sapiens, UniProt P05177); test: Inhibition of CYP1A2 (unknown origin); format: ADME
T5 sequence (P05177 whole entry): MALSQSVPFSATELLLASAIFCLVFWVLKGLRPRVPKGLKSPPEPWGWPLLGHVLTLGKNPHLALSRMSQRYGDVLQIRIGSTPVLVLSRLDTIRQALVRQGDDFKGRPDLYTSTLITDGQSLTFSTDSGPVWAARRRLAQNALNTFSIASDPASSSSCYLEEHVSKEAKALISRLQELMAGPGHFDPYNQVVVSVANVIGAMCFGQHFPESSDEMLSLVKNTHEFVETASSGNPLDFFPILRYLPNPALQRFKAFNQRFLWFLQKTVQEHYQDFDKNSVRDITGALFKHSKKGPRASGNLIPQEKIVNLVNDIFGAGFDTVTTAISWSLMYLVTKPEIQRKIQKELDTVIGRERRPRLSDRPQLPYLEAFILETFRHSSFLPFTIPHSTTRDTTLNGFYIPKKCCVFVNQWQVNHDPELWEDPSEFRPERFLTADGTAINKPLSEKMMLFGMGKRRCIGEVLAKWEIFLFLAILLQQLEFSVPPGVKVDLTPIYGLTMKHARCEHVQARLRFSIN

[6] = Fraction unbound in human plasma; format: ADME, cell-free
How it was run: (§2)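 Plasma protein binding, reported as fraction unbound in rat and human plasma. Single experiment (n=1) run in triplicate.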

[7] = Fraction unbound in rat plasma; format: ADME, cell-free; how it was run: as §2

EC50 ([1]; read-out: EC50) [nM] | %max [2] [%] | EC50 [3] [nM] | %max [4] [%] | Kp at 0.25 h [5] | inhibition (INH) (Cytochrome P450) | inhibition (INH) (Cytochrome P450 1A2) | fraction unbound [6] | fraction unbound [7] | EC50 ([1]; read-out: pEC50 (converted)) [nM] | SMILES
380 | 69.1 | 254 | 77.2 | 11 | – | – | – | – | – | COc1ccc(CCC(=O)c2sc3nnc(C)c(C)c3c2N)cc1F
> 10000 | – | > 10000 | – | – | – | – | – | – | – | Cc1nc2sc(C(O)c3ccccc3)c(N)c2c(C)c1Cl (stereo not given)
240 | 45 | 195 | 41 | 0.83 to 6.95 | Not Active | Active | 0.005 to 0.18 | 0.005 to 0.18 | – | Cc1cc(C)c2c(N)c(C(=O)c3ccc(F)c(Cl)c3)sc2n1
37 | 63.8 | 182 | 52.7 | 0.83 to 6.95 | Not Active | Active | 0.005 to 0.18 | 0.005 to 0.18 | 75.9 | Nc1c(C(=O)c2ccncc2)sc2nc(O)c3c(c12)CCCC3
105 | 74 | 417 | 95 | 0.83 to 6.95 | Not Active | Active | 0.005 to 0.18 | 0.005 to 0.18 | – | Cc1nc2sc(C(=O)c3cccnc3)c(N)c2c(C)c1Cl
102 | 76 | 166 | 67 | – | Not Active | Active | 0.005 to 0.18 | 0.005 to 0.18 | – | Cc1nnc2sc(C(=O)c3ccccc3)c(N)c2c1C
> 10000 | – | > 10000 | – | – | – | – | – | – | – | Cc1cc(C)c2c(N)c(C(O)c3ccc(F)c(Cl)c3)sc2n1 (stereo not given)
> 10000 | – | > 10000 | – | – | – | – | – | – | – | Cc1cc(C)c2c(N)c(C(O)c3ccccc3)sc2n1 (stereo not given)
355 | 70 | 380 | 73 | 0.83 to 6.95 | Not Active | Active | 0.005 to 0.18 | 0.005 to 0.18 | – | Cc1cc(C)c2c(N)c(C(=O)c3ccc(O)cc3)sc2n1

More lines, now with the values behind:

SMILES | EC50 ([1]; read-out: EC50) [nM] | %max [2] [%] | EC50 [3] [nM] | %max [4] [%] | Kp at 0.25 h [5] | inhibition (INH) (Cytochrome P450) | inhibition (INH) (Cytochrome P450 1A2) | fraction unbound [6] | fraction unbound [7] | EC50 ([1]; read-out: pEC50 (converted)) [nM]
Nc1c(C(O)c2ccncc2)sc2nc(OCCN3CCOCC3)c3c(c12)CCC3 (stereo not given) | > 10000 | – | > 10000 | – | – | – | – | – | – | –
COc1ccc(C(O)c2sc3nnc(C)c(C)c3c2N)cc1 (stereo not given) | > 10000 | – | > 10000 | – | – | – | – | – | – | –
Nc1c(C(=O)c2ccncc2)sc2nc(OCc3ccncc3)c3c(c12)CCC3 | 295 | – | 1230 | – | 0.83 to 6.95 | Not Active | Active | 0.005 to 0.18 | 0.005 to 0.18 | –
Cc1nnc2sc(C(O)c3ccccc3)c(N)c2c1C (stereo not given) | > 10000 | – | > 10000 | – | – | – | – | – | – | –
Cc1nnc2sc(C(O)c3ccncc3)c(N)c2c1C (stereo not given) | > 10000 | – | > 10000 | – | – | – | – | – | – | –
Cc1nnc2sc(C(O)c3cccnc3)c(N)c2c1C (stereo not given) | > 10000 | – | > 10000 | – | – | – | – | – | – | –
Nc1c(C(O)c2ccncc2)sc2nc(OCc3ccncc3)c3c(c12)CCC3 (stereo not given) | > 10000 | – | > 10000 | – | – | – | – | – | – | –
